# SR-BI DiI inh = inhibitors of SR-BI mediated HDL lipid uptake, primary screen, ldlA[mSR-BI] cells, fluorescence, single point; Scavenger receptor class B member 1 (Mus musculus), Q61009; ldlA[mSR-BI] CHO cells, DiI-HDL uptake fluorescence, 3 h; inhibition, % at 12.5 µM; 320,000 tested, 0.96% active; AID 488896, 2010;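 active = mean replicate inhibition of at least 70% and a set share of replicates each scoring 70 or more; inconclusive = meets just one of the two criteria; inactive = fails both criteria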;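 note: 0% = median of neutral control wells and 100% = median of positive control wells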
# V-ATPase pH = regulators of yeast V-ATPase proton pumping, primary screen, pHLuorin cytosolic pH fluorescence; S. cerevisiae; response, % at 10 µM; 350,000 tested, 0.37% active; AID 504577, 2011; in the data active = response mostly above about 7.3%, no sharp cut-off; inactive = mostly below about 5.4%; note: actives read high
# Vif inh = HIV Vif self-association inhibitors, primary screen, imaging, HEK293T, single point | HEK293T cells, Vif self-association by quenched fluorescence, 24 h | inhibition, % at 7.49 µM | 340,000 tested, 0.35% active | AID 602346, 2012; in the data active = inhibition above about 50%, passing the limit was not always enough; inconclusive = no clear call, values can overlap the other calls; inactive = below about 31%
# NTR1 ag = agonists of human NTR1, primary screen, imaging, U2OS cells, beta-arrestin-GFP, high content. NTR1-U2OS beta-arrestin-GFP spot imaging, agonist mode. AID 493036, 2011. 330,000 tested, 0.17% active. activation, % at 20 µM. Neurotensin receptor type 1 (Homo sapiens), P30989;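 active = activation at or above 40% of the spot to cytoplasm intensity ratio, with at least 20 cells analyzed; inconclusive = wells under 20 cells, flagged as cytotoxic or low count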;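 note: 0% = DMSO without peptide and 100% = 100 nM NTR1 peptide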
# Target sequence (P30989 whole entry, looked up): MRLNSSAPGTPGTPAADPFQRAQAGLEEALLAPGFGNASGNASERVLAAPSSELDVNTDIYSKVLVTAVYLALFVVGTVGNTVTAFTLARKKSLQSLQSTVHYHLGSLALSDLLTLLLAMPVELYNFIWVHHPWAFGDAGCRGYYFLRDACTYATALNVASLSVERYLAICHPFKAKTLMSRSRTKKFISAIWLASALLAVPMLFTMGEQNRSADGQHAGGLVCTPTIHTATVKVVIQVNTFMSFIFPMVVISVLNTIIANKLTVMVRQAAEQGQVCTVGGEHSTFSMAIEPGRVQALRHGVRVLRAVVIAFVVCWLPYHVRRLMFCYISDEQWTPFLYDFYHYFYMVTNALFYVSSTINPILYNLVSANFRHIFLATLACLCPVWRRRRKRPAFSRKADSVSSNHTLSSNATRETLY
# SR-BI DiI-HDL act = activators of SR-BI mediated DiI-HDL uptake, primary screen, ldlA[mSR-BI] CHO cells, DiI fluorescence; 3 h; 100 = double the neutral-control signal; activation, % at 12.5 µM; 320,000 tested, 0.096% active; AID 504775, 2011;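 active = mean replicate activation of at least 60% and every replicate at or above 60%; inconclusive = mean or all-replicate condition met, but not both; inactive = mean below 60% and not all replicates reaching 60%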;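 note: 0% = median plate neutral-control signal and 100% = twice that signal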
#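 Test system: SR-BI-overexpressing, LDLR-lacking CHO cells; Medium: Ham's F12 with 0.5% BSA, HEPES 25 mM, pH 7.4; Schedule: 3 h, 37 °C; Technique: bottom-read fluorescence, 550/595 nm.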
# CaV13 ICDI inh = Disruptors of the CACNA1D IQ motif to Ca2+-dependent inactivation inhibitor domain association, primary screening, Förster resonance energy transfer in intact living … | HEK cells, CFP/YFP FRET ICDI-IQ, plate reader, 10 min; percent FRET-ratio fall versus neutral wells | 340,000 tested, 0.098% active | inhibition, % at 12.3 µM;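 active = mean replicate inhibition of at least 30% and at least 1% of replicates passing that level; inconclusive = only one of the two criteria is met; inactive = neither criterion is met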;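 note: 0% = median of the neutral control wells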
# Active calls of the source: *; ? = inconclusive; nt = no result given; + = active, no number. Most compounds without a hit are left out; they make up all but 1.7% or so of the library.
SMILES,SR-BI DiI inh,V-ATPase pH,Vif inh,NTR1 ag,SR-BI DiI-HDL act,CaV13 ICDI inh
O=C(CCCN1CCN(c2ccccc2)CC1)c1ccc(F)cc1,nt,1,12,nt,nt,-6
Cc1ccc(-c2nn3c(C)nnc3c3ccccc23)cc1S(=O)(=O)NCCN1CCOCC1,6,2,12,0,-6,-6
C#CCN(C(=O)c1ccc(OC)c(OC2CCN(C(C)C)CC2)c1)C1CCCCC1,-21,-2,-6,0,21,-7
CCOC(=O)c1csc(-c2csc(CCNC(=O)c3ccccc3)n2)n1,nt,1,51*,nt,nt,-5
CCOC(=O)C1CCN(C(=O)Nc2ccc(Cl)cc2Cl)CC1,80*,-3,-8,-2,-80,-3
COc1ccc(S(=O)(=O)N2CCC(O)(c3ccc(Cl)cc3)CC2)cc1,5,-1,-11,-2,-5,-5
O=C(c1ccccn1)C1CCCN(Cc2cn[nH]c2-c2cc3ccccc3o2)C1 (stereo not given),-1,16*,nt,1,1,-2
NC(=S)NN=C1CCC(C2CCCCC2)CC1 (stereo not given),?,4,-14,nt,-75,-4
Cc1cc(-c2csc(N)n2)c(C)n1-c1ccc(Cl)c(Cl)c1,70*,-2,nt,4,-70,-3
Cc1cc(C)nc(Nc2ccc(C(=O)O)cc2)n1,13,0,58*,-1,-13,nt
COc1cc(CCC(=O)Nc2cc(C)cc(C)c2)cc(OC)c1OC,83*,-1,-8,2,-83,-7
O=C(O)c1cc([N+](=O)[O-])cc2ccccc12,-90,-2,9,nt,90*,-5
O=C(Cc1cccc(NC(=O)C2CCCN(C(=O)C3CC3)C2)c1)Nc1ccc(C(=O)N2CCCCC2)cc1 (stereo not given),75*,1,4,nt,-75,-10
COc1ccc(N2CCN(CCN3C(=O)c4ccccc4C3=O)CC2)cc1,nt,2,12,-1,nt,-2
O=C(CS(=O)(=O)c1ccccc1)CS(=O)(=O)c1ccccc1,nt,nt,nt,nt,nt,-5
NC(=O)c1ccc[n+](CC(=O)c2cccc([N+](=O)[O-])c2)c1,-24,-2,-7,0,24,-20
CCC1=Nc2cc(C(=O)NCc3ccco3)ccc2Sc2ccc(C)cc21,15,5,57*,nt,-15,-5
CN(/N=C/c1ccc(O)cc1O)c1nc(-c2ccccc2)cc(-c2ccccc2)n1,90*,0,8,10,-90,-4
CC(=O)Nc1ccc(NC(=O)C(C)OC(=O)c2cccc(S(=O)(=O)N3CCCCCC3)c2)cc1 (stereo not given),9,15*,-5,0,-9,-7
O=c1c2ccccc2n(CC(O)CN2CCCCC2)c2ccccc12 (stereo not given),-13,2,nt,-1,13,+
Nc1nc(-c2ccccn2)nc(N)c1Cc1ccc(Cl)cc1Cl,22,11*,3,2,-22,-4
COc1ccccc1Nc1ccc(NC(=O)c2cccc([N+](=O)[O-])c2C)cc1,84*,4,-6,2,-84,-19
COc1ccc(-n2c(SC(CN3CCCCC3)CN3CCCC3=O)nc3ccccc3c2=O)cc1 (stereo not given),4,-3,13,2,-4,-5
Cc1ccc2nc(N(CCN(C)C)C(=O)C3CCN(S(=O)(=O)c4cccs4)CC3)sc2c1,nt,-1,2,nt,nt,-2
Cn1cccc1C(=O)NC(=O)COC(=O)c1cc(S(=O)(=O)N2CCCCC2)ccc1Cl,81*,2,-2,0,-81,1
SMILES,SR-BI DiI inh,V-ATPase pH,Vif inh,NTR1 ag,SR-BI DiI-HDL act,CaV13 ICDI inh
CCSc1nnc(Cc2cc(=O)[nH]c(=O)[nH]2)n1-c1cc(C)ccc1C,4,1,5,-2,-4,-4
Cc1cc(C)nc(/N=C(\N)Nc2ccccc2-c2ccccc2)n1,45,-1,-1,3,-45,-7
O=Nc1c(O)[nH]c2ccc(F)cc12,-19,2,-13,0,19,12
O=C(Cn1ncc2c([nH]c3ccccc32)c1=O)NCCCN1CCN(c2ccccc2)CC1,-16,1,-1,0,16,-7
O=[N+]([O-])c1ccc(Nc2cccc3c2[nH]c2c(-c4ccccc4)nccc23)c([N+](=O)[O-])c1,79*,-4,-1,nt,-79,-5
COc1cc(C(=O)Nc2ccc(N3CCCS3(=O)=O)cc2)c([N+](=O)[O-])cc1OC,81*,-3,-4,2,-81,-12
COc1ccc(CC(O)COS(N)(=O)=O)cc1 (stereo not given),-8,-3,-2,-3,8,-4
CC(=O)C1=C(C)NC(SCC(=O)c2ccc(Cl)cc2)=C(C#N)C1c1ccco1 (stereo not given),-1,1,58*,5,1,nt
O=C1NCN(c2ccccc2)C12CCN(CCCC(c1ccc(F)cc1)c1ccc(F)cc1)CC2,-5,8,-4,40*,5,-5
Cc1nc(N2CCC(C)CC2)c2c(C)c(C(=O)Nc3cccc(C(F)(F)F)c3)sc2n1,87*,-3,-2,-2,-87,-5
COc1ccc(-c2nn(-c3ccccc3)cc2/C=N/NC(=O)c2cccc(S(=O)(=O)Nc3ccccc3Cl)c2)cc1,80*,1,5,1,-80,-2
Nc1nnc(SCc2ccc(F)cc2)s1,-1,2,-6,0,1,-8
CC(=O)Nc1ccc(NC(=O)COc2ccc(-c3ccc(C#N)cc3)cc2)cc1,-20,-6,55*,1,20,-16
Cc1nc2c(OCc3ccccc3)cccn2c1N(C)C(=O)C1CCCCC1,nt,nt,-4,nt,nt,-6
CC(=O)Nc1ccc(NC(=O)C(C)OC(=O)c2cccc(S(=O)(=O)N3CCCCC3)c2)cc1 (stereo not given),18,4,-13,-1,-18,nt
CCOC(=O)CCCn1nc(C)n2c(cc3sccc32)c1=O,-2,-2,nt,1,2,nt
COc1ccc(OC)c(CN2CCN(C(=O)c3cccc(S(=O)(=O)Nc4ccccc4OC)c3)CC2)c1,77*,-4,1,0,-77,-6
Cc1ccc(NC(=O)COC(=O)C2(C)CC2(Cl)Cl)cc1S(=O)(=O)N1CCOCC1 (stereo not given),12,23*,-2,-1,-12,-6
CCn1c(Oc2ccc(F)cc2)nc2c1c(=O)n(C)c(=O)n2C,1,-1,-6,0,-1,3
O=C(C(=O)N1CCC(CNC(=O)c2cccnc2Cl)CC1)c1cc2ccccc2o1,nt,nt,nt,nt,nt,-8
